Test results reported in ChEMBL document CHEMBL4152354, “A reusable magnetic nickel nanoparticle based catalyst for the aqueous synthesis of diverse heterocycles and their evaluation as potential anti-bacterial agent” (2018).
In brackets after ≈: the same amount, converted by molar mass.

Tests used:
Type in all cases: functional
Streptococcus pyogenes = assay: Antibacterial activity against Streptococcus pyogenes MTCC 1925 assessed as zone of inhibition at 100 uL after 24 hrs by agar well-diffusion method
How it was run: (§1)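 Mueller-Hinton agar plates swabbed with a bacterial suspension adjusted to 1.5×10^8 CFU/ml. Each 5 mm well received 100 µl of compound, and plates were incubated at 37°C for 24 h. Chloramphenicol (30 mcg) was the positive control and DMSO the negative control. Inhibition zones around wells were measured manually, in triplicate.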

Bacillus cereus [1] = assay: Antibacterial activity against Bacillus cereus MTCC 430 after 18 hrs by TTC staining based broth microdilution method; conditions: MTCC 430, 18 h
How it was run: (§2)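 Broth microdilution in Mueller-Hinton broth. 50 µl of inoculum from a 0.5 McFarland suspension was added to 50 µl of compound, giving final concentrations of 0.024–400 mg/ml in DMSO. Sealed plates were incubated at 37°C for 18 h, then 50 µl of 0.5% TTC was added for 1 h in the dark. MIC was the lowest concentration with no visible growth (well stays clear). Triplicate; mean ± SD.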

Klebsiella pneumoniae [2] = assay: Antibacterial activity against Klebsiella pneumoniae MTCC 109 assessed as zone of inhibition at 100 uL after 24 hrs by agar well-diffusion method; how it was run: as §1
Bacillus cereus [3] = assay: Antibacterial activity against Bacillus cereus MTCC 430 assessed as zone of inhibition at 100 uL after 24 hrs by agar well-diffusion method; how it was run: as §1
Escherichia coli = assay: Antibacterial activity against Escherichia coli MTCC 730 assessed as zone of inhibition at 100 uL after 24 hrs by agar well-diffusion method; how it was run: as §1
Salmonella enterica = assay: Antibacterial activity against Salmonella enterica MTCC 735 assessed as zone of inhibition at 100 uL after 24 hrs by agar well-diffusion method
Klebsiella pneumoniae [4] = assay: Antibacterial activity against Klebsiella pneumoniae MTCC 109 after 18 hrs by TTC staining based broth microdilution method; conditions: MTCC 109, 18 h; how it was run: as §2

O=C(N[C@H](CO)[C@H](O)c1ccc([N+](=O)[O-])cc1)C(Cl)Cl [CHLORAMPHENICOL]
inhibition zone (IZ) (Streptococcus pyogenes): 36 mm
MIC (Bacillus cereus [1]): 90 µg/mL (≈ 279 µM)
inhibition zone (IZ) (Klebsiella pneumoniae [2]): 33 mm
inhibition zone (IZ) (Bacillus cereus [3]): 22 mm
inhibition zone (IZ) (Escherichia coli): 35 mm
inhibition zone (IZ) (Salmonella enterica): 17 mm
MIC (Klebsiella pneumoniae [4]): 90 µg/mL (≈ 279 µM)
